Results from ChEMBL document CHEMBL4024799, “Synthesis and Biological Characterization of Aryl Uracil Inhibitors of Hepatitis C Virus NS5B Polymerase: Discovery of ABT-072, a trans-Stilbene Analog with Good Oral Bioavailability” (J Med Chem, 2018).
Converted amounts (≈) assume the structure as drawn. The source made the active and inactive calls. No cut-off for these calls is given here.

Assays:
[1] = Plasma clearance in dog at 2.5 mg/kg, iv; type: ADME, organism-based, Canis lupus familiaris
[2] = system: Hepatitis C virus (isolate BK); experiment: Inhibition of HCV genotype 1b BK NS5B RNA dependent RNA polymerase M414T mutant assessed as reduction in [3H]UTP incorporation in to RNA preincubated for 15 mins followed by [3H]UTP addition measured after 3 hrs by microbeta scintillation counting method
Procedure, shortened: (§1)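 Standard NS5B polymerase inhibition assay using genotype 1a (H77) or 1b (BK) enzyme. RNA product formation was measured as ³H-UTP incorporated into RNA, read by scintillation counting. IC50 was calculated with a standard IC50 equation.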

[3] = AUC in Sprague-Dawley rat at 5 mg/kg, po; type: ADME, organism-based; conditions: in vivo
Procedure, shortened: (§2)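 Sprague-Dawley rats, n = 3 per experiment; solution in DMSO:PEG400 (1:9, v/v) given IV or oral; 5 mg/kg for both routes, and 30 mg/kg oral; plasma t1/2, Vss, clearance, Cmax, AUC and F% determined.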

[4] = system: Rattus norvegicus; experiment: AUC in Sprague-Dawley rat at 30 mg/kg, po; type: ADME, organism-based; conditions: in vivo; procedure, shortened: as §2
[5] = Cmax in dog at 2.5 mg/kg, po; type: ADME, organism-based, Canis lupus familiaris; parameters: dose 2.5 mg/kg, route oral; conditions: in vivo
[6] = Oral bioavailability in dog at 30 mg/kg; type: ADME, organism-based, Canis lupus familiaris; conditions: in vivo
[7] = Oral bioavailability in Sprague-Dawley rat at 5 mg/kg; type: ADME, organism-based; conditions: in vivo; procedure, shortened: as §2
[8] = AUC (infinity) in human at 160 mg administered as single dose; type: ADME; parameters: dose 160 mg, time infinity; conditions: in vivo
Procedure, shortened: (§3)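 Single oral doses of 80, 160 or 320 mg in healthy subjects; plasma concentration-time profiles reported as mean (+SD); Cmax and terminal phase half-life derived.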

[9] = system: Hepatitis C virus; experiment: Antiviral activity against HCV genotype 1 infected in human assessed as decrease in viral RNA load at 160 mg administered once daily for 2 days; type: functional, Hepacivirus hominis
Procedure, shortened: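 HCV GT1-infected patients (N=4) given 160 mg once daily for 2 days; read-out was least squares mean maximum decrease from baseline in HCV RNA (log10 IU/mL).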

[10] = Inhibition of HCV genotype 2a NS5B RNA dependent RNA polymerase assessed as reduction in [3H]UTP incorporation in to RNA preincubated for 15 mins followed by [3H]UTP addition measured after 3 hrs by microbeta scintillation counting method; parameters: species or system Hepatitis C virus subtype 2a
[11] = system: Hepatitis C virus; experiment: Antiviral activity against HCV genotype 1b Con1 infected in human HuH7 cells harboring HCV subgenomic bicistronic replicon after 3 days in presence of 40% human plasma by luciferase reporter gene assay; type: functional, cell-based, Hepacivirus hominis; conditions: genotype 1b Con1, Huh-7, 72 h
Procedure, shortened: (§4)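 Subgenomic genotype 1a (H77) or 1b (Con1) replicons carrying firefly luciferase, transfected into Huh-7 cells. Replication inhibition was read as luciferase level in cell lysate on a luminometer and reported as EC50. Runs were done without human plasma or with 40% human plasma added, to assess inhibitor–protein binding.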

[12] = system: Hepatitis C virus (isolate H77); experiment: Inhibition of HCV genotype 1a H77 NS5B RNA dependent RNA polymerase M414T mutant assessed as reduction in [3H]UTP incorporation in to RNA preincubated for 15 mins followed by [3H]UTP addition measured after 3 hrs by microbeta scintillation counting method; procedure, shortened: as §1
[13] = system: Hepatitis C virus (isolate BK); experiment: Inhibition of HCV genotype 1b BK NS5B RNA dependent RNA polymerase Y448H mutant assessed as reduction in [3H]UTP incorporation in to RNA preincubated for 15 mins followed by [3H]UTP addition measured after 3 hrs by microbeta scintillation counting method; procedure, shortened: as §1
[14] = Volume of distribution at steady state in Sprague-Dawley rat at 5 mg/kg, iv; type: ADME, organism-based; conditions: in vivo, read-out: Vdss
Procedure, shortened: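 Sprague-Dawley rats, n = 3 per experiment, each given a 5 mg/kg intravenous dose. The compound was formulated as a solution in DMSO:PEG400 (1:9, v/v). Plasma concentration–time data were used to derive pharmacokinetic parameters, including Vss.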

[15] = Tmax in human at 160 mg administered as single dose; type: ADME; conditions: in vivo
[16] = AUC (infinity) in human at 320 mg administered as single dose; type: ADME; parameters: dose 320 mg, time infinity; conditions: in vivo; procedure, shortened: as §3
[17] = Oral bioavailability in Sprague-Dawley rat at 30 mg/kg; type: ADME, organism-based; conditions: in vivo; procedure, shortened: as §2
[18] = Cmax in human at 80 mg administered as single dose; type: ADME; parameters: dose 80 mg; conditions: in vivo; procedure, shortened: as §3
[19] = Half life in Sprague-Dawley rat at 5 mg/kg, po; type: ADME, organism-based; conditions: in vivo; procedure, shortened: as §2
[20] = system: Plasma; experiment: Drug uptake in human plasma administered as single dose; type: ADME, cell-free
[21] = Half life in Sprague-Dawley rat at 30 mg/kg, po; type: ADME, organism-based; conditions: in vivo; procedure, shortened: as §2
[22] = AUC (infinity) in human at 80 mg administered as single dose; type: ADME; parameters: dose 80 mg, time infinity; conditions: in vivo; procedure, shortened: as §3
[23] = Aqueous solubility of the compound at pH 7.2; type: physicochemical; conditions: buffer, read-out: solubility
[24] = system: Rattus norvegicus; experiment: AUC in Sprague-Dawley rat at 5 mg/kg, iv; type: ADME, organism-based; conditions: in vivo; procedure, shortened: as §2
[25] = Ratio of drug level in dog liver to plasma at 2.5 mg/kg, po after 24 hrs; type: ADME, organism-based, Canis lupus familiaris
[26] = system: Hepatitis C virus; experiment: Antiviral activity against HCV genotype 1b Con1 infected in human HuH7 cells harboring HCV subgenomic bicistronic replicon after 3 days by luciferase reporter gene assay; type: functional, cell-based, Hepacivirus hominis; conditions: genotype 1b Con1, Huh-7, 72 h; procedure, shortened: as §4
[27] = Terminal half life in human at 80 mg administered as single dose; type: ADME; conditions: in vivo, read-out: beta t1/2 (converted); procedure, shortened: as §3
[28] = Tmax in human at 320 mg administered as single dose; type: ADME; conditions: in vivo
[29] = Tmax in human infected with HCV genotype 1 at 160 mg administered once daily for 2 days; type: ADME; conditions: in vivo
[30] = Terminal half life in human at 160 mg administered as single dose; type: ADME; conditions: in vivo, read-out: beta t1/2 (converted); procedure, shortened: as §3
[31] = system: Plasma; experiment: Drug level in po dosed dog plasma up to 24 hrs; type: ADME, organism-based, Canis lupus familiaris; conditions: in vivo
Procedure, shortened: (§5)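 Dogs given oral doses; liver tissue and plasma drug levels measured at 12 and 24 h; liver:plasma ratio calculated.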

[32] = system: Hepatitis C virus; experiment: Antiviral activity against HCV genotype 1a H77 infected in human HuH7 cells harboring HCV subgenomic bicistronic replicon after 3 days in presence of 40% human plasma by luciferase reporter gene assay; type: functional, cell-based, Hepacivirus hominis; conditions: genotype 1a H77, Huh-7, 72 h; procedure, shortened: as §4
[33] = Drug level in dog liver at 2.5 mg/kg, po after 24 hrs; type: ADME, organism-based, Canis lupus familiaris; conditions: read-out: Drug uptake; procedure, shortened: as §5
[34] = Cmax in human at 320 mg administered as single dose; type: ADME; parameters: dose 320 mg; conditions: in vivo; procedure, shortened: as §3
[35] = Ratio of drug level in Sprague-Dawley rat liver to plasma at 5 mg/kg, po after 12 hrs; type: ADME, organism-based
Procedure, shortened: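 Male/female not given; Sprague-Dawley rats, n = 3 per experiment, single 5 mg/kg oral dose given as a solution in DMSO:PEG400 (1:9, v/v). Drug concentrations measured in liver tissue and plasma at 12 h and 24 h post-dose; value reported as the liver-to-plasma concentration ratio.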

[36] = system: Canis familiaris; experiment: AUC in dog at 2.5 mg/kg, iv; type: ADME, organism-based, Canis lupus familiaris; conditions: in vivo
[37] = Half life in human infected with HCV genotype 1 at 160 mg administered once daily for 2 days; type: ADME; conditions: in vivo
Procedure, shortened: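 HCV GT1-infected patients (N=4) given 160 mg once daily for 2 days; plasma Cmax, AUC and t1/2 determined.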

[38] = system: Hepatitis C virus; experiment: Antiviral activity against HCV genotype 1a H77 infected in human HuH7 cells harboring HCV subgenomic bicistronic replicon after 3 days by luciferase reporter gene assay; type: functional, cell-based, Hepacivirus hominis; conditions: genotype 1a H77, Huh-7, 72 h; procedure, shortened: as §4
[39] = Half life in dog at 30 mg/kg, po; type: ADME, organism-based, Canis lupus familiaris; conditions: in vivo
[40] = Cmax in human at 160 mg administered as single dose; type: ADME; parameters: dose 160 mg; conditions: in vivo; procedure, shortened: as §3

With `COc1c(/C=C/c2ccc(NS(C)(=O)=O)cc2)cc(-n2ccc(=O)[nH]c2=O)cc1C(C)(C)C` [ABT-072] the clearance [1] was 2.5 mL/min/kg, the inhibition [2] was “inactive” and the AUC [3] was 2520 ng·h/mL. The AUC [4] was 21600 ng·h/mL, the Cmax [5] was 880 ng/mL and the bioavailability [6] was 61%. It also gave a bioavailability [7] of 44%, an AUC(0-inf) [8] of 4640 ng·h/mL and an Activity [9] of 1.18 log10IU/ml. For the same compound, the IC50 [10] was 23000 nM, the EC50 [11] was 2.4 nM and the inhibition [12] was “inactive”. For the same compound, the inhibition [13] was “inactive”, the Vd [14] was 3.7 L/kg and the Tmax [15] was 6.8 h. The AUC(0-inf) [16] was 7200 ng·h/mL, the bioavailability [17] was 63% and the Cmax [18] was 180 ng/mL. The half-life [19] was 3.1 h, the Drug uptake [20] was “Dose-dependent effect” and the half-life [21] was 3.5 h. For the same compound, the AUC(0-inf) [22] was 2440 ng·h/mL, the solubility [23] was 20.7 µM (≈ 9.72 µg/mL) and the AUC [24] was 5730 ng·h/mL. It also gave a Kp at 24 h [25] of 10, an EC50 [26] of 0.3 nM and a half-life [27] of 8.17 h. The Tmax [28] was 8.8 h, the Tmax [29] was 3.6 h and the half-life [30] was 7.63 h. For the same compound, the Drug uptake [31] was “Dose-dependent effect”, the EC50 [32] was 19 nM and the concentration at 24 h [33] was > 1000 ng/g. For the same compound, the Cmax [34] was 486 ng/mL, the Kp at 12 h [35] was 71 and the AUC [36] was 16800 ng·h/mL. The half-life [37] was 8.56 h, the EC50 [38] was 1.1 nM and the half-life [39] was 9.6 h. The Cmax [40] was 303 ng/mL.
